MrgX1 antagonist – blocks BAM8-22 activation of human MrgX1 receptor. Q96LB2. 310,000 compounds, 1.3% hits. MRGX1-HEK293 calcium flux, Fluo-4, BAM8-22 antagonism; stronger effect = lower value. B-score at 10 µM;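 active = calcium-response B-score plate-corrected more than 3 library SD below zero, starting fluorescence within 5 deviations, no agonist response on first addition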;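 note: peak minus trough fluorescence over baseline after final BAM8-22 challenge near maximal dose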
Target sequence (Q96LB2 whole entry, looked up): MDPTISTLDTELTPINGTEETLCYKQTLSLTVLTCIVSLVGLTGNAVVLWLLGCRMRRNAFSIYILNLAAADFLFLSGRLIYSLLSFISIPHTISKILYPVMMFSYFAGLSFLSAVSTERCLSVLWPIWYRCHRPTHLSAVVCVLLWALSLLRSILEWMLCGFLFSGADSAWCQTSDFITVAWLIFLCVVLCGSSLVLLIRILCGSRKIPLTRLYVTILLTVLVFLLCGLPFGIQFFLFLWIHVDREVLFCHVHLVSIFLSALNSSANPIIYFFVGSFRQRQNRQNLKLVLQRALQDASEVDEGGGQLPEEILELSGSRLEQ
MrgX1 agonist – human MrgX1 receptor agonism, primary screen. MrgX1-HEK293 cells, Fluo-4 calcium fluorescence, agonist mode; stronger effect = higher value. B-score at 10 µM. 310,000 compounds, 0.44% hits. AID 588627;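 active = calcium response B-score plate-corrected fluorescence ratio at least 3 library SD, with starting fluorescence B-score inside 5 SD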
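Assay system: MrgX1-expressing HEK293 cells / Amount: fifteen thousand cells per well / Doses: test compound in the initial addition of three / Timing: cells plated overnight, dye loaded 0.5 h 37 °C, 0.5 h room temperature / Technique: kinetic calcium dye fluorescence, Fluo-4 NW / Control set: positive and negative controls per plate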
MrgX1 PAM – allosterically activates human MrgX1 receptor signaling. MrgX1-HEK293, Fluo-4 calcium flux, FDSS; stronger effect = higher value. B-score at 10 µM. 310,000 compounds, 0.63% hits. AID 588675;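 active = plate-corrected calcium response at least 3 library SD above typical, normal starting fluorescence, not activating the receptor alone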;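 note: compound read alongside a low EC10 to EC30 dose of BAM8-22 agonist; peak minus trough fluorescence over baseline measured at the second addition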
RGS4 pot – RGS4 potentiation or activation; HEK293 M3R/inducible RGS4, carbachol calcium flux Fluo4; stronger effect = lower value; B-score at 10 µM; 310,000 compounds, 0.92% hits; AID 463111;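 active = B-score of the integrated calcium signal more than 4 SD below the library mean, with starting fluorescence not abnormally high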;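 note: negative B-score means reduced calcium response which marks RGS4 activation or potentiation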
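Assay system: HEK293 FlpIn-TREx cells, stable M3R, doxycycline-inducible RGS4 / Probe or stimulus: carbachol, ECmax concentration / Times: overnight RGS4 induction, 30 min dye load 37 °C, 20 min compound RT / Signal: kinetic calcium fluorescence imaging with Fluo4-AM dye, 2 µM / Measure: Agonist-evoked peak-minus-minimum fluorescence over baseline, integrated ratio, B score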
RGS4 block – human RGS4 inhibition; P49798; HEK293 M3R/RGS4 inducible, Fluo-4 calcium flux; stronger effect = higher value; triggered by carbachol at its EC20; B-score at 10 µM; 310,000 compounds, 0.45% hits;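 active = B-score, a plate-corrected calcium signal, over three deviations above library mean, with baseline fluorescence within five deviations of library mean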;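 note: RGS4 expression induced by doxycycline in cells with stable M3 receptor; B-score is computed from the integrated fluorescence ratio over baseline after carbachol; higher B-score means a larger calcium signal and so more RGS4 inhibition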
Target sequence (P49798 whole entry, looked up): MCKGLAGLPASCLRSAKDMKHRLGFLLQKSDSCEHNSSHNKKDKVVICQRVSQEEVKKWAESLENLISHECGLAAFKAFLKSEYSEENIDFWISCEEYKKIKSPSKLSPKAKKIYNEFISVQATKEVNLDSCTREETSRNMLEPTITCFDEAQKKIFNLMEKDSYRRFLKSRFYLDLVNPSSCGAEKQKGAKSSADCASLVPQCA
MrgX1 allo conf – human MrgX1 positive allosteric modulation, re-confirmation. shares compounds with MrgX1 PAM. MrgX1-HEK293, Fluo-4 calcium fluorescence, FDSS. activation (ratio percentage), % at 10 µM. 1,200 compounds, 13% hits. AID 602413;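 active = ratio at least 3 SD above the weak peptide control, stable starting fluorescence, no direct agonism earlier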;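 note: compound followed by low BAM8-22 agonist challenge near EC20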
HEK293 Ca flux – activity in parental HEK293 cells lacking MrgX1 | shares compounds with MrgX1 antagonist | Fluo-4 calcium fluorescence, FDSS | fluorescence ratio F(max-min)/F0 at 10 µM | 4,000 compounds, 2% hits;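 active = duplicate-averaged calcium fluorescence ratio at least three times the standard deviation of buffer wells, a nonspecific response in parental cells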
HEK293 Ca counter – MrgX1 allosteric activator counter-screen hit in parental HEK293 cells; parental HEK293 calcium flux, Fluo-4 fluorescence ratio; stronger effect = higher value; shares compounds with MrgX1 antagonist; fluorescence ratio F(max-min)/F0 at 10 µM; 4,000 compounds, 0.4% hits; AID 624114;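 active = calcium fluorescence ratio, averaged over duplicates, at least 3 SD of the buffer-well ratio, meaning a nonspecific response in receptor-free cells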;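 note: untransfected parental HEK293 lacking MrgX1 used as counterscreen for MrgX1 allosteric activators; fluorescence change taken during the second addition on a kinetic imager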
HEK293 Ca cntr2 – activity in parental HEK293 cells lacking MrgX1 receptor. Fluo-4 calcium fluorescence (FDSS); stronger effect = higher value. 4,000 compounds, 8.7% hits. shares compounds with MrgX1 antagonist. fluorescence ratio F(max-min)/F0 at 10 µM;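 active = calcium fluorescence ratio at least three times the spread of buffer wells, meaning a non-specific response in parental cells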
Numbers without * were called inactive; i = inactive; . = no result shown. This is a sample that favours compounds with a hit; in the whole collection about 3.5% have one here.

SMILES	MrgX1 antagonist	MrgX1 agonist	MrgX1 PAM	RGS4 pot	RGS4 block	MrgX1 allo conf	HEK293 Ca flux	HEK293 Ca counter	HEK293 Ca cntr2
Cc1ccc(-n2sc3ccccc3c2=O)cc1S(=O)(=O)N1CCCCC1	i	i	i	i	i	.	.	.	.
Cc1nn(C)c(Nc2ccc(Br)cc2)c1Br	i	i	8.2*	i	i	i	i	i	i
O=C(COC(=O)c1cc(=O)[nH]c2ccccc12)NC1CCCCCCC1	i	i	9.7*	i	i	i	i	i	i
CC(C)Cc1cc(C(=O)N2N=C(C(F)F)CC2(O)C(F)F)c2ccccc2n1 (stereo not given)	i	i	i	i	i	.	.	.	.
COc1ccc(-c2ccc3oc(-c4ccc(OC)cc4)c(C#CCO)c3c2)cc1	i	i	i	i	i	.	.	.	.
CCC1(CC)Cc2ccccc2C(N)=C1C#N	i	i	15*	i	i	i	i	i	i
CCOC(=O)N1CCN(C(=O)c2c[nH]c3ccc(S(=O)(=O)N(C)c4ccccc4C)cc3c2=O)CC1	i	i	i	i	i	.	.	.	.
CCOC(=O)c1ccc(COC(=O)c2ccc3c(c2)-c2ccccc2C3=O)cc1	i	i	i	i	i	.	.	.	.
Cc1cccc[n+]1CCCCCCCCCC[n+]1ccccc1C	i	i	i	i	i	.	.	.	.
O=C(COc1ncnc2ccccc12)c1ccc(Cl)cc1	i	i	i	i	i	.	.	.	.
Cc1occc1C(=O)Nc1cccc([N+](=O)[O-])c1C	i	i	i	i	i	.	.	.	.
COc1cccc(CNc2ccc(F)c(Cl)c2)c1O	i	i	27*	i	i	13%*	i	i	i
COc1ccc(-c2[nH]ncc2-c2cnn(-c3ccccc3)c2)c(O)c1	i	i	9.4*	i	i	i	i	i	i
COC(=O)c1cc(C(=O)OC)n(Cc2ccc(F)cc2)c1C	i	i	6.5*	i	i	i	i	i	i
COc1ccc2nc(Nc3ccc4c(c3)OCO4)sc2c1	i	i	i	i	i	.	.	.	.
CC(=O)N(c1ccccc1C)S(=O)(=O)c1ccc(Cl)cc1	i	i	8.7*	i	i	i	i	i	i
COc1cccc(CNc2ccc([N+](=O)[O-])cc2Cl)c1O	i	i	25*	i	i	13%*	i	i	i
COc1cc(/C=C2/C(=O)NN(c3ccc(Cl)c(Cl)c3)C2=O)cc([N+](=O)[O-])c1O	i	i	i	i	i	.	.	.	.
CCN(CC)S(=O)(=O)c1cc(Br)c(C)cc1OC	i	i	8.6*	i	i	i	i	i	i
COc1cccc(CNC(=O)Cn2ccc3cc(S(=O)(=O)N4CCCCCC4)ccc32)c1OC	i	i	i	i	i	.	.	.	.
Nc1nc(Br)c2c(F)cccc2c1-c1ccc(Cl)cc1	i	i	8.3*	i	i	i	i	i	i
O=C(CC(=O)c1ccccc1O)c1cccc(F)c1	i	i	i	i	i	.	.	.	.
Cn1c(=O)c2c(nc(N3CCCCCC3)n2CCSc2nc3ccccc3o2)n(C)c1=O	i	i	7.1*	i	i	i	i	i	i
N#CC1=C(SCC(=O)NC2CC2)NC(=O)C(C#N)C12CCCCC2 (stereo not given)	i	i	i	i	i	.	.	.	.
COc1ccccc1CN1C(=O)c2ccccc2C1C(=O)NC1CCC(C)CC1 (stereo not given)	i	i	9.8*	i	i	i	i	i	i
SMILES	MrgX1 antagonist	MrgX1 agonist	MrgX1 PAM	RGS4 pot	RGS4 block	MrgX1 allo conf	HEK293 Ca flux	HEK293 Ca counter	HEK293 Ca cntr2
CCOC(=O)c1c(CN(CC)CC)n(C)c2cc(Br)c(O)cc12	i	i	6.9*	i	i	i	i	i	i
CCCC[N+](C)(C)CCC(=O)NC(C)(C)CS(=O)(=O)[O-]	i	i	i	i	i	.	.	.	.
Cc1ccc(NC(=O)CN(C)S(=O)(=O)c2cccc3nsnc23)cc1C	i	i	i	i	i	.	.	.	.
CC(C)(C)SCCNC(=O)CN(c1ccccc1)S(=O)(=O)c1ccccc1	i	i	i	i	i	.	.	.	.
O=C(CSc1nnc(-c2cccs2)o1)N1CCc2ccccc21	i	i	i	i	i	.	.	.	.
CCOC(=O)N1CCC(Nc2c(NCCCOC)c(=O)c2=O)CC1	i	i	i	i	i	.	.	.	.
Clc1ccccc1CN1CCN(/N=C/C=C\c2ccco2)CC1	i	i	i	i	i	.	.	.	.
O=C(CN1C(=O)C(=O)N(Cc2ccccc2)C1=O)Nc1ccc(F)c(Cl)c1	i	i	i	i	i	.	.	.	.
Cc1cc(/C=C2/SC(=S)N(c3cccc(Cl)c3)C2=O)c(C)n1-c1cccnc1	i	i	19*	i	i	i	i	i	i
COc1ccccc1/C=N/N(C(C)=O)c1nc(-c2ccc(F)cc2)cs1	i	i	i	i	i	.	.	.	.
CC(C)N1CCc2c(sc(NC(=O)c3ccc4ccccc4c3)c2C(N)=O)C1	i	i	i	i	i	.	.	.	.
CCOC(=O)[C@@H]1[C@H]2COc3ccc(Br)cc3[C@@H]2N2C(=O)N(c3ccc(OC)cc3)C(=O)[C@]12C	i	i	i	i	i	.	.	.	.
Cc1ccsc1/C=C(\C#N)C(=O)NCCCN1CCOCC1	i	i	24*	i	i	i	i	i	i
O=c1c2c(-c3ccccc3)csc2ncn1/N=C/c1ccc(O)c([N+](=O)[O-])c1	i	i	i	i	i	.	.	.	.
CCOC(=O)Cc1csc(NC(=S)NC(=O)c2ccc(Cl)cc2)n1	i	i	7*	i	i	i	i	i	i
CN(C)S(=O)(=O)Oc1cccc(C(=O)Nc2ccc(Cl)cc2)c1	i	i	7.7*	i	i	i	i	i	i
O=C(c1ccccc1)c1nc[nH]c1C(=O)Nc1ccccc1	i	i	9.9*	i	i	i	i	i	i
O=C(NCCCNC(=O)c1ccc(-c2cccc(Cl)c2)o1)c1cnccn1	i	i	13*	i	i	i	i	i	i
O=C(NC(=S)NNC(=O)c1ccc(Cl)cc1Cl)c1cccnc1	i	i	i	i	i	.	.	.	.

Screening data from PubChem.
